In ChEMBL document CHEMBL4371070, “Design, synthesis of novel purin-6-one derivatives as phosphodiesterase 2 (PDE2) inhibitors: The neuroprotective and anxiolytic-like effects” (Bioorg Med Chem Lett, 2019):
The source made the active and inactive calls. The calls are words filed in the database; no cut-off is given here.

Columns and labels:
[1] = target: cGMP-dependent 3',5'-cyclic phosphodiesterase (Homo sapiens, UniProt O00408); test: Inhibition of PDE2 (unknown origin) using [3H]cAMP or [3H]cGMP as substrate measured after 30 mins by liquid scintillation counting method
Mus musculus [2] = organism: Mus musculus; test: Inhibition of PDE2 in mouse HT22 cells assessed as suppression of corticosterone-induced decrease in cAMP level at 1 uM after 24 hrs by ELISA; type: cell-based
Method in brief: (§1)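 Corticosterone at 100 μM applied to HT-22 cells for 30 min, followed by compound for 24 h. Intracellular cGMP and cAMP levels measured. Mean ± SEM, n = 6; compared with vehicle-treated corticosterone group.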

Mus musculus [3] = organism: Mus musculus; test: Inhibition of PDE2 in mouse HT22 cells assessed as suppression of corticosterone-induced decrease in cGMP level at 1 uM after 24 hrs by ELISA; type: cell-based; method in brief: as §1
Mus musculus [4] = test: Anxiolytic activity in ICR mouse model of chronic stress-induced cognitive impairment assessed as increase in time spent in open arms at 0.5 mg/kg, ip measured for 5 mins test period by elevated plus maze test; type: functional, organism-based
Method in brief: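 Chronically stressed mice given the reference drug at 0.5 mg/kg i.p., then tested in the elevated plus-maze for open-arm measures. Mean ± SEM, n = 6, versus vehicle-treated stressed group.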

Mus musculus [5] = test: Anxiolytic activity in ICR mouse model of chronic stress-induced cognitive impairment assessed as increase in time spent in open arms at 2 mg/kg, ip measured for 5 mins test period by elevated plus maze test; type: functional, organism-based
[6] = target: cAMP and cAMP-inhibited cGMP 3',5'-cyclic phosphodiesterase 10A (Homo sapiens, UniProt Q9Y233); test: Inhibition of PDE10 (unknown origin) using [3H]cAMP or [3H]cGMP as substrate measured after 30 mins by liquid scintillation counting method
[7] = target: High affinity cGMP-specific 3',5'-cyclic phosphodiesterase 9A (Homo sapiens, UniProt O76083); test: Inhibition of PDE9 (unknown origin) using [3H]cAMP or [3H]cGMP as substrate measured after 30 mins by liquid scintillation counting method
[8] = target: cGMP-specific 3',5'-cyclic phosphodiesterase (Homo sapiens, UniProt O76074); test: Inhibition of PDE5 (unknown origin) using [3H]cAMP or [3H]cGMP as substrate measured after 30 mins by liquid scintillation counting method
Phosphodiesterase 4 = Phosphodiesterase 4 (Homo sapiens, UniProt P27815+Q08499+Q07343+Q08493); test: Inhibition of PDE4 (unknown origin) using [3H]cAMP or [3H]cGMP as substrate measured after 30 mins by liquid scintillation counting method; type: protein assay
Phosphodiesterase 1 = Phosphodiesterase 1 (Homo sapiens, UniProt P54750+Q01064+Q14123); test: Inhibition of PDE1 (unknown origin) using [3H]cAMP or [3H]cGMP as substrate measured after 30 mins by liquid scintillation counting method; type: protein assay
[9] = Half life in ICR mouse at 2 mg/kg, po by LC-MS/MS analysis; type: ADME, organism-based; conditions: in vivo
[10] = AUC (0 to infinity) in ICR mouse at 2 mg/kg, po by LC-MS/MS analysis; type: ADME, organism-based; set-up: dose 2 mg/kg, time infinity, route oral; conditions: in vivo
[11] = Ratio of drug level in ICR mouse brain to plasma at 2 mg/kg, po measured after 0.5 hrs by LC-MS/MS analysis; type: ADME, organism-based; conditions: brain and plasma, read-out: BPR
Method in brief: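 Oral dose of 2 mg/kg in mice. Brain and plasma drug levels taken at 0.5 h after oral administration, and expressed as brain-to-plasma ratio.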

[12] = Toxicity in ICR mouse assessed as effect on locomotory activity at 0.5 to 2 mg/kg, ig administered as single dose via gavage measured for 10 mins; type: organism-based; conditions: in vivo, po
Method in brief: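 Locomotor activity test in chronically stressed mice; locomotion counts recorded 10 minutes after a single oral treatment. Mean ± SEM, n = 6.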

[13] = Tmax in ICR mouse at 2 mg/kg, po by LC-MS/MS analysis; type: ADME, organism-based; conditions: in vivo
[14] = Cmax in ICR mouse at 2 mg/kg, po by LC-MS/MS analysis; type: ADME, organism-based; set-up: dose 2 mg/kg, route oral; conditions: in vivo

Chain of cGMP-dependent 3',5'-cyclic phosphodiesterase (O00408 whole entry): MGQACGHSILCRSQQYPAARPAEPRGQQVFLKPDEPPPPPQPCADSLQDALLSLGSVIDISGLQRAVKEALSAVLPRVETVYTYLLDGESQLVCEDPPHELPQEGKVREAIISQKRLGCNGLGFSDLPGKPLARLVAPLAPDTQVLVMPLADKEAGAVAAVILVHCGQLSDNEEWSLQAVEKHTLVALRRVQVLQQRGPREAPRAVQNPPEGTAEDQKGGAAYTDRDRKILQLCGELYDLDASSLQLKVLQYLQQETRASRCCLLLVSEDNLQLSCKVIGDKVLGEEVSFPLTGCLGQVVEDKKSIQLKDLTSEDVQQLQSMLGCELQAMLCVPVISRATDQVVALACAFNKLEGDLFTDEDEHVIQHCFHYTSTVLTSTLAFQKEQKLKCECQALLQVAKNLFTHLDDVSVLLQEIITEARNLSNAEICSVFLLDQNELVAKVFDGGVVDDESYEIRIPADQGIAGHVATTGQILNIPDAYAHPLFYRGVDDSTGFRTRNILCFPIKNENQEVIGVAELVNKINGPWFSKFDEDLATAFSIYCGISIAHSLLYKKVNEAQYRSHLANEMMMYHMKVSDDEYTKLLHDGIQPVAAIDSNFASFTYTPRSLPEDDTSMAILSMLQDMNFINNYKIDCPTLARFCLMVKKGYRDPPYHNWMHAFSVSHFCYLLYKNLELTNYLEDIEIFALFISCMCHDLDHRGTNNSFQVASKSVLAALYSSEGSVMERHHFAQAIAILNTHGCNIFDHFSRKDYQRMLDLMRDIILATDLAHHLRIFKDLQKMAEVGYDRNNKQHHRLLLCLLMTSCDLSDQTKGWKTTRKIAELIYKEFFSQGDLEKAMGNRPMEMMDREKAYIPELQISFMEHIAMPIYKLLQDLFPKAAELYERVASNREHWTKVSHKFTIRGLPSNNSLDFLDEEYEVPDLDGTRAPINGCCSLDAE
Chain of cAMP and cAMP-inhibited cGMP 3',5'-cyclic phosphodiesterase 10A (Q9Y233 whole entry): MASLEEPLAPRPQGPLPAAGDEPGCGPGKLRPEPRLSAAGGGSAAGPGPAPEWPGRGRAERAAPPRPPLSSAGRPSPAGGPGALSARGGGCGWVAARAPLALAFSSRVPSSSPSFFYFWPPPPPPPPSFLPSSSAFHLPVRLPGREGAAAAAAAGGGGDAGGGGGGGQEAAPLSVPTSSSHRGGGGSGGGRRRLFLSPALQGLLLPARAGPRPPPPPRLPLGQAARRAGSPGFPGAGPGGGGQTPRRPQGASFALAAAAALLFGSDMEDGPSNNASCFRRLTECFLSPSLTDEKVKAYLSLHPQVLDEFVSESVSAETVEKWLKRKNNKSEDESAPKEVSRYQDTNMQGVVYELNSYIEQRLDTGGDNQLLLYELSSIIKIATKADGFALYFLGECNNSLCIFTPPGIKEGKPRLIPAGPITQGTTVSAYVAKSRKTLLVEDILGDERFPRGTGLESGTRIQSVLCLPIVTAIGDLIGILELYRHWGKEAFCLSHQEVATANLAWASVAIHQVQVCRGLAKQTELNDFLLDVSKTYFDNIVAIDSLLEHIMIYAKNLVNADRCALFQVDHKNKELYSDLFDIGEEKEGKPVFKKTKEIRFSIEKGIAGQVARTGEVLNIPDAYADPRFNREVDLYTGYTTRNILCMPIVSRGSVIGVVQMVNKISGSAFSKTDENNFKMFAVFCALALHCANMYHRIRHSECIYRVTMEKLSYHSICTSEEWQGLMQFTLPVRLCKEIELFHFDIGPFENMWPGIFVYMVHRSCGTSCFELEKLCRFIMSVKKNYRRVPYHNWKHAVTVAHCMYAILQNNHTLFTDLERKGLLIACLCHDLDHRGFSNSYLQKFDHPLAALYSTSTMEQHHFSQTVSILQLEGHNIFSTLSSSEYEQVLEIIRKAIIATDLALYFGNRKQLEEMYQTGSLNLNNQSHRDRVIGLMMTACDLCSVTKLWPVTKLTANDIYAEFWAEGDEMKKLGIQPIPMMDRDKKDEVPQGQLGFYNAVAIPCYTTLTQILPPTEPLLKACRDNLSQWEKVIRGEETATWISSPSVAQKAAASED
Chain of High affinity cGMP-specific 3',5'-cyclic phosphodiesterase 9A (O76083 whole entry): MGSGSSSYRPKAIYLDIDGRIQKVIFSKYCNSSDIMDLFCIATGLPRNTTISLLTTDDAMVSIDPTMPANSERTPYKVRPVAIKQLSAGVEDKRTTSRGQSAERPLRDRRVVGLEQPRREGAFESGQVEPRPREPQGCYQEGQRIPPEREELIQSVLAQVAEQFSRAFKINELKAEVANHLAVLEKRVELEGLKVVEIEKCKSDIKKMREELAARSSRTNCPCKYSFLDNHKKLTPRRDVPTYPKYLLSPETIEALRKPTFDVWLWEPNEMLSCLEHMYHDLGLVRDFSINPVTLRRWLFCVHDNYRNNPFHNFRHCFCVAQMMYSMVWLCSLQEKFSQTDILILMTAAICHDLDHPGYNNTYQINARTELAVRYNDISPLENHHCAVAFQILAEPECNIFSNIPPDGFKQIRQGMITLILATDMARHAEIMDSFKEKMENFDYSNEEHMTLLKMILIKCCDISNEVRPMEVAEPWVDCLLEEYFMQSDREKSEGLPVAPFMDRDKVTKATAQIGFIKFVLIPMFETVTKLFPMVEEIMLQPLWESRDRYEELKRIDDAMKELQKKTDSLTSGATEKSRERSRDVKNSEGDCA

SMILES | IC50 [1] | other results
O=c1[nH]c(Cc2ccc(OCc3ccccc3)cc2)nc2c1ncn2CCc1ccccc1 | 5.8 µM | –
COc1ccc(Cc2nc(O)c3c(C)nc([C@@H](CCCc4ccccc4)[C@@H](C)O)n3n2)cc1OC | – | inhibition (Mus musculus [2]): Active; inhibition (Mus musculus [3]): Active; Activity (Mus musculus [4]): inactive
CCCCCCCCn1cnc2c(=O)[nH]c(Cc3ccc(OCc4ccccc4)cc3)nc21 | 2.63 µM | –
CCCCCCn1cnc2c(=O)[nH]c(Cc3ccc(OC)cc3)nc21 | 3.79 µM | –
CCCCCCn1cnc2c(=O)[nH]c(Cc3ccc(OCc4ccccc4)cc3)nc21 | 3.91 µM | –
CCCCCCCCn1cnc2c(=O)[nH]c(Cc3ccccc3)nc21 | 4.28 µM | –
O=c1[nH]c(Cc2ccccc2)nc2c1ncn2CCc1cccs1 | 17 µM | –
CCCCn1cnc2c(=O)[nH]c(Cc3ccc(OCc4ccccc4)cc3)nc21 | 5.46 µM | –
CC(c1cccc2ccccc12)N1C=NC2C(=O)NC(Cc3ccccc3)=NC21 (stereo unspecified) | 0.57 µM | –
CCCCn1cnc2c(=O)[nH]c(Cc3ccccc3)nc21 | 4.32 µM | –
CCCCn1cnc2c(=O)[nH]c(Cc3ccc(OC)cc3)nc21 | 1.94 µM | –
O=c1[nH]c(Cc2ccccc2)nc2c1ncn2CCc1c[nH]c2ccccc12 | > 50 µM | –
CN1C(=O)CN=C(c2ccccc2)c2cc(Cl)ccc21 | – | Activity (Mus musculus [5]): Active
COc1ccc(CCn2cnc3c(=O)[nH]c(Cc4ccc(OCc5ccccc5)cc4)nc32)cc1OC | > 50 µM | –
CCCCC(CC)Cn1cnc2c(=O)[nH]c(Cc3ccc(OCc4ccccc4)cc3)nc21 (stereo unspecified) | 0.072 µM | IC50 [6]: > 500 µM; IC50 [7]: 13.9 µM; IC50 [8]: > 500 µM; IC50 (Phosphodiesterase 4): > 500 µM; IC50 (Phosphodiesterase 1): > 500 µM
CCCCC(CC)Cn1cnc2c(=O)[nH]c(Cc3ccc(OC)cc3)nc21 (stereo unspecified) | 0.081 µM | half-life [9]: 84 min; IC50 [6]: > 500 µM; IC50 [7]: 32.3 µM; AUC(0-inf) [10]: 646 ng·h/mL; Kp at 0.5 h [11]: 0.56; Activity [12]: Non-Toxic; IC50 [8]: > 500 µM; IC50 (Phosphodiesterase 4): > 500 µM; IC50 (Phosphodiesterase 1): > 500 µM; Tmax [13]: 31.8 min; Cmax [14]: 511 ng/mL
O=c1[nH]c(Cc2ccccc2)nc2c1ncn2CCc1ccccc1 | 7.27 µM | –
CCCCC(CC)Cn1cnc2c(=O)[nH]c(Cc3ccccc3)nc21 (stereo unspecified) | 1.24 µM | –
CC(CCc1ccccc1)n1cnc2c(=O)[nH]c(Cc3ccccc3)nc21 (stereo unspecified) | 0.31 µM | –
CCCCCCn1cnc2c(=O)[nH]c(Cc3ccccc3)nc21 | 5.94 µM | –
COc1ccc(CCn2cnc3c(=O)[nH]c(Cc4ccccc4)nc32)cc1OC | 40.3 µM | –
O=c1[nH]c(Cc2ccccc2)nc2c1ncn2Cc1ccc2ccccc2c1 | 3.99 µM | –
COc1cccc(CCn2cnc3c(=O)[nH]c(Cc4ccccc4)nc32)c1 | 11 µM | –
